Data reported in ChEMBL document CHEMBL1151927, “CSI-FID: high throughput label-free detection of DNA binding molecules” (Bioorg Med Chem Lett, 2009).
Active and inactive are the calls of the source. The rule behind the calls is not given here.

Legend:
Format in all cases: nucleic-acid assay
Nucleic Acid [1] = experiment: Displacement of ethidium bromide from DNA TAGAATA region at 3 uM by […] analysis
Summary of the method: (§1)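 CSI microarray of hairpinned dsDNA probes covering all 9 bp permutations. The array was incubated 1 h with 6 μM EtBr in binding buffer (100mM NaCl, 100mM Tris pH 8.0). Unlabeled ligand (3 μM) was then added to the EtBr solution for a further 1 h to reach equilibrium. Per-feature ratio of displaced to undisplaced EtBr fluorescence, expressed as FD = 1−(1−Rseq)/(1−RMax).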

Nucleic Acid [2] = experiment: Displacement of ethidium bromide from DNA AATA region by […] analysis; summary of the method: as §1
Nucleic Acid [3] = experiment: Displacement of ethidium bromide from DNA AAAT region by […] analysis; summary of the method: as §1
Nucleic Acid [4] = experiment: Displacement of ethidium bromide from DNA TAAA region by […] analysis; summary of the method: as §1
Nucleic Acid [5] = experiment: Binding affinity to minor groove region of DNA
Nucleic Acid [6] = experiment: Displacement of ethidium bromide from DNA TTAA region by […] analysis; summary of the method: as §1
Nucleic Acid [7] = experiment: Displacement of ethidium bromide from DNA TATTAGA region at 3 uM by […] analysis; summary of the method: as §1
Nucleic Acid [8] = experiment: Displacement of ethidium bromide from DNA ATAT region by […] analysis; summary of the method: as §1
Nucleic Acid [9] = experiment: Displacement of ethidium bromide from minor groove region of DNA at 3 uM by […] analysis; summary of the method: as §1
Nucleic Acid [10] = experiment: Displacement of ethidium bromide from DNA AAAA region by […] analysis; summary of the method: as §1
Nucleic Acid [11] = experiment: Displacement of ethidium bromide from DNA ATAA region by […] analysis; summary of the method: as §1
Nucleic Acid [12] = experiment: Displacement of ethidium bromide from DNA TGAATAA region at 3 uM by […] analysis; summary of the method: as §1
Nucleic Acid [13] = experiment: Displacement of ethidium bromide from DNA TATA region by […] analysis; summary of the method: as §1
Nucleic Acid [14] = experiment: Displacement of ethidium bromide from DNA ATTA region by […] analysis; summary of the method: as §1

Cn1cc(NC(=O)c2cc(NC(=O)CNC(=N)N)cn2C)cc1C(=O)NCCC(=N)N [NETROPSIN]
Activity (Nucleic Acid [1]): Active
Activity (Nucleic Acid [2]): Active
Activity (Nucleic Acid [3]): Active
Activity (Nucleic Acid [4]): Active
Kd (Nucleic Acid [5]): 1 nM
Activity (Nucleic Acid [6]): Active
Activity (Nucleic Acid [7]): Active
Activity (Nucleic Acid [8]): Active
Activity (Nucleic Acid [9]): Active
Activity (Nucleic Acid [10]): Active
Activity (Nucleic Acid [11]): Active
Activity (Nucleic Acid [12]): Active
Activity (Nucleic Acid [13]): Active
Activity (Nucleic Acid [14]): Active
